The source made the active and inactive calls. The rule behind the calls is not given here.
Tests used:
SN12C = assay: Cytotoxicity against human SN12C cells assessed as cell growth at 0.5 uM by SRB assay; format: functional; conditions: read-out: Activity
COLO 205 = assay: Cytotoxicity against human COLO205 cells assessed as cell growth at 50 uM by SRB assay; format: functional; conditions: read-out: Activity
MCF7 = assay: Cytotoxicity against human MCF7 cells by SRB assay; format: functional
How it was run: (§1)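 NCI-60 panel screen; 5-dose testing giving GI50 per cell line, plus a single 10 µM one-dose test. Method details not given beyond the NCI screen.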

MDA-MB-231 = assay: Cytotoxicity against human MDA-MB-231/ATCC cells by SRB assay; format: functional; how it was run: as §1
SK-OV-3 [1] = assay: Cytotoxicity against human SKOV3 cells by SRB assay; format: functional; how it was run: as §1
A549 [2] = assay: Cytotoxicity against human A549/ATCC cells assessed as cell growth at 0.005 uM by SRB assay; format: functional; conditions: read-out: Activity
[3] = Cytotoxicity against human NCI-ADR-RES cells assessed as cell growth at 0.5 uM by SRB assay; format: functional; conditions: read-out: Activity
SF-295 = assay: Cytotoxicity against human SF295 cells assessed as cell growth at 0.005 uM by SRB assay; format: functional; conditions: read-out: Activity
TK-10 = assay: Cytotoxicity against human TK10 cells assessed as cell growth at 5 uM by SRB assay; format: functional; conditions: read-out: Activity
NCI-H226 = assay: Cytotoxicity against human NCI-H226 cells assessed as cell growth at 0.05 uM by SRB assay; format: functional; conditions: read-out: Activity
K562 = assay: Induction of DNA double strand breaks in human K562 cells assessed as increase in gamma-H2AX level at 25 uM after 4 hrs by chemiluminescence analysis; format: functional, cell-based
How it was run: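 K562 cells (3.4 × 10^5/mL) exposed 4 h at 37 °C to 25 µM drug or DMSO. Lysed in Tris pH 6.7/SDS buffer; 50 µg protein on 14% SDS-PAGE, PVDF blot. Rabbit anti-γH2AX (1:1000, overnight), GAPDH loading control, HRP secondary. Chemiluminescence imaged by CCD.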

HOP-62 [4] = assay: Cytotoxicity against human HOP62 cells assessed as cell growth at 5 uM by SRB assay; format: functional; conditions: read-out: Activity
How it was run: (§2)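 Measured in the NCI-60 human tumour cell line panel using five-dose testing. Growth was recorded at each dose for each cell line, and a GI50 was derived for each line.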

OVCAR-5 [5] = assay: Cytotoxicity against human OVCAR5 cells assessed as cell growth at 0.005 uM by SRB assay; format: functional; conditions: read-out: Activity
NCI-H522 [6] = assay: Cytotoxicity against human NCI-H522 cells assessed as cell growth at 50 uM by SRB assay; format: functional; conditions: read-out: Activity
CAKI-1 = assay: Cytotoxicity against human Caki1 cells by SRB assay; format: functional
HL-60(TB) = assay: Cytotoxicity against human HL-60(TB) cells assessed as cell growth at 5 uM by SRB assay; format: functional; conditions: read-out: Activity; how it was run: as §2
[7] = Cytotoxicity against human Hs578T cells assessed as cell growth at 0.05 uM by SRB assay; format: functional; conditions: Hs-578T, read-out: Activity; how it was run: as §2
DU-145 = assay: Cytotoxicity against human DU145 cells by SRB assay; format: functional; how it was run: as §2
NCI-H522 [8] = assay: Cytotoxicity against human NCI-H522 cells assessed as cell growth at 5 uM by SRB assay; format: functional; conditions: read-out: Activity
UO-31 = assay: Cytotoxicity against human UO31 cells assessed as cell growth at 0.5 uM by SRB assay; format: functional; conditions: read-out: Activity
786-0 = assay: Cytotoxicity against human 786-0 cells assessed as cell growth at 0.05 uM by SRB assay; format: functional; conditions: read-out: Activity
SF-268 = assay: Cytotoxicity against human SF268 cells assessed as cell growth at 50 uM by SRB assay; format: functional; conditions: read-out: Activity
MDA-MB-468 = assay: Cytotoxicity against human MDA-MB-468 cells assessed as cell growth at 50 uM by SRB assay; format: functional; conditions: read-out: Activity
CCRF-CEM = assay: Cytotoxicity against human CCRF-CEM cells assessed as cell growth at 5 uM by SRB assay; format: functional; conditions: read-out: Activity
SNB-75 = assay: Cytotoxicity against human SNB75 cells assessed as cell growth at 0.005 uM by SRB assay; format: functional; conditions: read-out: Activity
OVCAR-8 = assay: Cytotoxicity against human OVCAR8 cells assessed as cell growth at 0.05 uM by SRB assay; format: functional; conditions: read-out: Activity
A549 [9] = assay: Cytotoxicity against human A549/ATCC cells by SRB assay; format: functional
HCT-15 = assay: Cytotoxicity against human HCT15 cells by SRB assay; format: functional; how it was run: as §2
OVCAR-4 = assay: Cytotoxicity against human OVCAR4 cells by SRB assay; format: functional; how it was run: as §1
SK-OV-3 [10] = assay: Cytotoxicity against human SKOV3 cells assessed as cell growth at 5 uM by SRB assay; format: functional; conditions: read-out: Activity
U-251 = assay: Cytotoxicity against human U251 cells assessed as cell growth at 5 uM by SRB assay; format: functional; conditions: read-out: Activity
UACC-257 = assay: Cytotoxicity against human UACC257 cells assessed as cell growth at 50 uM by SRB assay; format: functional; conditions: read-out: Activity
RPMI-8226 = assay: Cytotoxicity against human RPMI8226 cells assessed as cell growth at 0.05 uM by SRB assay; format: functional; conditions: read-out: Activity
MOLT-4 = assay: Cytotoxicity against human MOLT4 cells assessed as cell growth at 0.5 uM by SRB assay; format: functional; conditions: read-out: Activity
HOP-62 [11] = assay: Cytotoxicity against human HOP62 cells by SRB assay; format: functional; how it was run: as §2
OVCAR-5 [12] = assay: Cytotoxicity against human OVCAR5 cells assessed as cell growth at 5 uM by SRB assay; format: functional; conditions: read-out: Activity
KM12 = assay: Cytotoxicity against human KM12 cells assessed as cell growth at 50 uM by SRB assay; format: functional; conditions: read-out: Activity
[13] = read-out: LC50 (the source's name)
[14] = read-out: pLC50 (the source's name) (converted)

With COc1cc([C@@H]2c3cc4c(cc3[C@@H](NC(=O)CN3CCN(CCCCCCCCCCN5CCN(CC(=O)N[C@@H]6c7cc8c(cc7[C@@H](c7cc(OC)c(O)c(OC)c7)[C@H]7C(=O)OC[C@@H]76)OCO8)CC5)CC3)[C@H]3COC(=O)[C@H]23)OCO4)cc(OC)c1O the growth at 0.5 µM (SN12C) was 27%, the growth at 50 µM (COLO 205) was -35% and the GI50 (MCF7; read-out: GI50) was 114 nM. It also gave a CC50 (MCF7; [13]) of 37400 nM, a TGI (MCF7; read-out: TGI) of 8500 nM and a GI50 (MCF7; read-out: pGI50 (converted)) of 115 nM. For the same compound, the CC50 (MCF7; [14]) was 37200 nM, the TGI (MCF7; read-out: pTGI (converted)) was 8510 nM and the GI50 (MDA-MB-231; read-out: GI50) was 958 nM. It also gave a CC50 (MDA-MB-231; [13]) of 18300 nM, a TGI (MDA-MB-231; read-out: TGI) of 2280 nM and a GI50 (MDA-MB-231; read-out: pGI50 (converted)) of 955 nM. It also gave a CC50 (MDA-MB-231; [14]) of 18200 nM, a TGI (MDA-MB-231; read-out: pTGI (converted)) of 2290 nM and a GI50 (SK-OV-3 [1]; read-out: GI50) of 557 nM. The CC50 (SK-OV-3 [1]; [13]) was 16500 nM, the TGI (SK-OV-3 [1]; read-out: TGI) was 5430 nM and the GI50 (SK-OV-3 [1]; read-out: pGI50 (converted)) was 562 nM. For the same compound, the CC50 (SK-OV-3 [1]; [14]) was 16600 nM, the TGI (SK-OV-3 [1]; read-out: pTGI (converted)) was 5370 nM and the growth at 0.005 µM (A549 [2]) was 74%. For the same compound, the growth at 0.5 µM [3] was 101%, the growth at 0.005 µM (SF-295) was 92% and the growth at 5 µM (TK-10) was -4%. For the same compound, the growth at 0.05 µM (NCI-H226) was 83%, the Activity (K562) was “Active” and the growth at 5 µM (HOP-62 [4]) was -73%. It also gave a growth at 0.005 µM (OVCAR-5 [5]) of 95%, a growth at 50 µM (NCI-H522 [6]) of -55% and a GI50 (CAKI-1; read-out: GI50) of 1930 nM. For the same compound, the CC50 (CAKI-1; [13]) was 21000 nM, the TGI (CAKI-1; read-out: TGI) was 8370 nM and the GI50 (CAKI-1; read-out: pGI50 (converted)) was 1950 nM. It also gave a CC50 (CAKI-1; [14]) of 20900 nM, a TGI (CAKI-1; read-out: pTGI (converted)) of 8320 nM and a growth at 5 µM (HL-60(TB)) of -44%. It also gave a growth at 0.05 µM [7] of 95%, a GI50 (DU-145; read-out: GI50) of 153 nM and a CC50 (DU-145; [13]) of 14600 nM. The TGI (DU-145; read-out: TGI) was 2890 nM, the GI50 (DU-145; read-out: pGI50 (converted)) was 151 nM and the CC50 (DU-145; [14]) was 14500 nM. For the same compound, the TGI (DU-145; read-out: pTGI (converted)) was 2880 nM, the growth at 5 µM (NCI-H522 [8]) was -54% and the growth at 0.5 µM (UO-31) was 76%. For the same compound, the growth at 0.05 µM (786-0) was 89%, the growth at 50 µM (SF-268) was -40% and the growth at 50 µM (MDA-MB-468) was -69%. For the same compound, the growth at 5 µM (CCRF-CEM) was -10%, the growth at 0.005 µM (SNB-75) was 95% and the growth at 0.05 µM (OVCAR-8) was 92%. For the same compound, the GI50 (A549 [9]; read-out: GI50) was 17.2 nM, the CC50 (A549 [9]; [13]) was > 50000 nM and the TGI (A549 [9]; read-out: TGI) was 883 nM. The GI50 (A549 [9]; read-out: pGI50 (converted)) was 17.4 nM, the CC50 (A549 [9]; [14]) was > 50100 nM and the TGI (A549 [9]; read-out: pTGI (converted)) was 891 nM. The GI50 (HCT-15; read-out: GI50) was 359 nM, the CC50 (HCT-15; [13]) was 3390 nM and the TGI (HCT-15; read-out: TGI) was 1240 nM. The GI50 (HCT-15; read-out: pGI50 (converted)) was 363 nM, the CC50 (HCT-15; [14]) was 3390 nM and the TGI (HCT-15; read-out: pTGI (converted)) was 1230 nM. For the same compound, the GI50 (OVCAR-4; read-out: GI50) was 911 nM, the CC50 (OVCAR-4; [13]) was 14100 nM and the TGI (OVCAR-4; read-out: TGI) was 2730 nM. The GI50 (OVCAR-4; read-out: pGI50 (converted)) was 912 nM, the CC50 (OVCAR-4; [14]) was 14100 nM and the TGI (OVCAR-4; read-out: pTGI (converted)) was 2750 nM. The growth at 5 µM (SK-OV-3 [10]) was 4%, the growth at 5 µM (U-251) was 9% and the growth at 50 µM (UACC-257) was -58%. It also gave a growth at 0.05 µM (RPMI-8226) of 13%, a growth at 0.5 µM (MOLT-4) of 37% and a GI50 (HOP-62 [11]; read-out: GI50) of 43.8 nM. The TGI (HOP-62 [11]; read-out: TGI) was 863 nM, the GI50 (HOP-62 [11]; read-out: pGI50 (converted)) was 43.6 nM and the TGI (HOP-62 [11]; read-out: pTGI (converted)) was 871 nM. For the same compound, the growth at 5 µM (OVCAR-5 [12]) was 5% and the growth at 50 µM (KM12) was -31%.

Source: ChEMBL document CHEMBL3588757, “Structure-based design, synthesis and biological testing of piperazine-linked bis-epipodophyllotoxin etoposide analogs” (Bioorg Med Chem, 2015)
